Measured values: ChEMBL document CHEMBL1138269, “Antimicrobial lexitropsins containing amide, amidine, and alkene linking groups” (J Med Chem, 2007)
Values after ≈ are worked out from the molar mass of the structure shown.

What was measured:
Assay type in all cases: functional
[1] = test system: Staphylococcus aureus; assay: Antibacterial activity against methicillin-resistant Staphylococcus aureus clinical isolate 2
Outline: (§1)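 Broth microdilution MIC against clinical S. aureus isolates (incl. MRSA), run per NCCLS guidelines in 96-well plates. Test sample dissolved in sterile water to a 200 µg mL-1 working concentration, then doubling dilutions in Mueller-Hinton broth. Incubated at 37 °C, growth read visually plus resazurin indicator. MIC reported in µg/mL.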

[2] = test system: Aspergillus niger; assay: Antifungal activity against Aspergillus niger IMI 149007
Outline: (§2)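 Antifungal microdilution in Sabouraud broth. Test sample at 200 µg mL-1 working solution in sterile water was serially doubled down successive rows. Incubation was at 25 °C, followed by visual growth check and addition of resazurin indicator. Read-out is MIC in µg mL-1.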

[3] = test system: Staphylococcus aureus; assay: Antibacterial activity against methicillin-resistant Staphylococcus aureus clinical isolate 5; outline: as §1
[4] = test system: Staphylococcus aureus; assay: Antibacterial activity against methicillin-sensitive Staphylococcus aureus NCTC 6571
Outline: (§3)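 Broth microdilution in Mueller-Hinton broth. Samples were dissolved in sterile water to 200 µg mL-1 as the working solution and doubling dilutions were made across rows. Plates were incubated at 37 °C and inspected visually, with resazurin added as growth indicator. MIC reported in µg mL-1.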

[5] = test system: Candida albicans; assay: Antifungal activity against Candida albicans NCPF 3179; settings: Candida albicans; read-out: MIC; outline: as §2
[6] = test system: Staphylococcus aureus; assay: Antibacterial activity against methicillin-resistant Staphylococcus aureus clinical isolate 3; outline: as §1
[7] = test system: Staphylococcus aureus; assay: Antibacterial activity against methicillin-resistant Staphylococcus aureus clinical isolate 1; outline: as §1
[8] = test system: Staphylococcus aureus; assay: Antibacterial activity against methicillin-resistant Staphylococcus aureus clinical isolate 4; outline: as §1
[9] = test system: Mycolicibacterium fortuitum; assay: Antibacterial activity against Mycobacterium fortuitum NCTC 10394; outline: as §3
[10] = test system: Enterococcus faecalis; assay: Antibacterial activity against Streptococcus faecalis NCTC 775; outline: as §3
[11] = Staphylococcus aureus, NCTC 6571, read-out: MIC
[12] = Enterococcus faecalis, NCTC 775, read-out: MIC

Compound | MIC [1] [µg/mL] | MIC [2] [µg/mL] | MIC [3] [µg/mL] | MIC [4, 11] [µg/mL] | MIC [5] [µg/mL] | MIC [6] [µg/mL] | MIC [7] [µg/mL] | MIC [8] [µg/mL] | MIC [9] [µg/mL] | MIC [10, 12] [µg/mL] | MIC [4] [µg/mL] | MIC [10] [µg/mL]
COc1cccc(C(=O)Nc2cc(C(=O)Nc3cc(C(=O)Nc4nc(C(=O)NCCCN(C)C)c(C(C)C)s4)n(C)c3)n(C)c2)c1 | 32 (≈ 49.3 µM) | > 50 | 32 (≈ 49.3 µM) | 25 (≈ 38.5 µM) | > 50 | 32 (≈ 49.3 µM) | 16 (≈ 24.7 µM) | 32 (≈ 49.3 µM) | > 50 | 25 (≈ 38.5 µM) | – | –
CC(C)c1sc(NC(=O)c2cc(NC(=O)c3cc(NC=O)cn3C)cn2C)nc1C(=O)NCCN1CCOCC1 | > 64 | > 50 | 64 (≈ 112 µM) | 13 (≈ 22.8 µM) | > 50 | 64 (≈ 112 µM) | 32 (≈ 56.1 µM) | 64 (≈ 112 µM) | > 50 | 25 (≈ 43.8 µM) | – | –
CN(C)CCCNC(=O)c1cc(NC(=O)c2cc(NC(=O)c3ccc(/C=C/c4ccncc4)cc3)cn2C)cn1C | 32 (≈ 57.8 µM) | > 50 | > 64 | 50 (≈ 90.3 µM) | > 50 | 64 (≈ 116 µM) | 16 (≈ 28.9 µM) | > 64 | > 50 | 25 (≈ 45.2 µM) | – | –
Cn1cc(NC(=O)c2cc(NC(=O)c3csc(/C=C/c4ccc5ccccc5n4)n3)cn2C)cc1C(=O)NCCN1CCOCC1 | 8 (≈ 12.5 µM) | > 50 | 8 (≈ 12.5 µM) | 3 (≈ 4.7 µM) | > 50 | 8 (≈ 12.5 µM) | 8 (≈ 12.5 µM) | 8 (≈ 12.5 µM) | > 50 | 25 (≈ 39.1 µM) | – | –
COc1cccc(/C=C/c2cc(C(=O)Nc3cc(C(=O)Nc4cc(C(=O)NCCCN(C)C)n(C)c4)n(C)c3)n(C)c2)c1 | 32 (≈ 54.6 µM) | > 50 | 32 (≈ 54.6 µM) | > 50 | 50 (≈ 85.4 µM) | 32 (≈ 54.6 µM) | 32 (≈ 54.6 µM) | 32 (≈ 54.6 µM) | > 50 | 25 (≈ 42.7 µM) | – | –
Cn1cc(NC(=O)c2cc(NC(=O)c3cc(NC(=O)c4cccc(Cl)c4)cn3C)cn2C)cc1C(=O)NCCc1ccccn1 | > 64 | > 50 | > 64 | > 50 | > 50 | > 64 | > 64 | > 64 | > 50 | > 50 | – | –
CN(C)CCCNC(=O)c1cc(NC(=O)c2cc(NC(=O)c3cc(/C=C/c4ccc([N+](=O)[O-])cc4)cn3C)cn2C)cn1C | > 64 | > 50 | > 64 | 50 (≈ 83.2 µM) | > 50 | > 64 | > 64 | > 64 | > 50 | 50 (≈ 83.2 µM) | – | –
Cn1cc(NC(=O)c2cc(NC(=O)c3ccc(/C=C/c4nc5ccccc5o4)cc3)cn2C)cc1C(=O)NCCN1CCOCC1 (stereo in doubt; 79) | 16 (≈ 25.7 µM) | > 50 | 1 (≈ 1.61 µM) | – | > 50 | 1 (≈ 1.61 µM) | 1 (≈ 1.61 µM) | 1 (≈ 1.61 µM) | > 50 | – | 13 (≈ 20.9 µM) | 25 (≈ 40.2 µM)
Cn1cccc1/C=C/c1ccc(C(=O)Nc2cc(C(=O)Nc3cc(C(=O)NCCN4CCOCC4)n(C)c3)n(C)c2)cc1 | 16 (≈ 27.4 µM) | > 50 | 16 (≈ 27.4 µM) | 3 (≈ 5.14 µM) | > 50 | 16 (≈ 27.4 µM) | 4 (≈ 6.85 µM) | 16 (≈ 27.4 µM) | > 50 | 13 (≈ 22.3 µM) | – | –
CC(C)CCc1sc(NC(=O)c2cc3ccccc3cn2)nc1C(=O)Nc1cc(C(=O)NCCCN(C)C)n(C)c1 | 32 (≈ 55.6 µM) | > 50 | 32 (≈ 55.6 µM) | > 50 | > 50 | 32 (≈ 55.6 µM) | 32 (≈ 55.6 µM) | 32 (≈ 55.6 µM) | > 50 | > 50 | – | –
CC(C)c1sc(NC(=O)c2cc(NC(=O)c3cc(NC(=O)c4cccc(Cl)c4)cn3C)cn2C)nc1C(=O)NCCCN(C)C | 11 (≈ 16.8 µM) | > 50 | 2 (≈ 3.06 µM) | 13 (≈ 19.9 µM) | > 50 | 11 (≈ 16.8 µM) | 11 (≈ 16.8 µM) | 0.5 (≈ 0.765 µM) | > 50 | 6 (≈ 9.19 µM) | – | –
COc1cccc(C(=N)Nc2cc(C(=O)Nc3cc(C(=O)Nc4cc(C(=O)NCCc5ccccn5)n(C)c4)n(C)c3)n(C)c2)c1 | > 64 | > 50 | > 64 | 50 (≈ 80.4 µM) | > 50 | > 64 | > 64 | > 64 | > 50 | > 50 | – | –
CC(=N)Nc1cc(C(=O)Nc2cc(C(=O)Nc3nc(C(=O)NCCN4CCOCC4)c(C(C)C)s3)n(C)c2)n(C)c1 | > 64 | > 50 | > 64 | > 50 | > 50 | > 64 | 64 (≈ 110 µM) | > 64 | > 50 | > 50 | – | –
